The results in this text go back to ChEMBL document CHEMBL1152792, “Synthesis and anticonvulsant activity of amino acid-derived sulfamides” (J Med Chem, 2009).

Series [1] concerns Mus musculus. The series can be described thus: Toxicity in albino mouse at 30 mg/kg, ip after 4 hrs by rotarod test. The series is classed as organism-based. Set-up: dose 30 mg/kg, route intraperitoneal. Conditions: in vivo. The procedure, abridged: (§1)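 Neurotoxicity was screened by the standardized rotarod test in the ADD phase I protocol. Adult male albino mice (18–23 g) received compound ip in 30% PEG 400 and 10% water at 0.01 mL/g. Animals were tested 0.5 and 4 h post-dose. Result scored as toxic/tested animals.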

Series [2] has as its system Mus musculus. The series can be described thus: Anticonvulsant activity in albino mouse at 300 mg/kg, ip after 4 hrs by PTZ test. Also noted: dose 300 mg/kg. The series is classed as functional, organism-based. The procedure, abridged:
(§2)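 NIH Anticonvulsant Drug Development (ADD) program phase I screen in adult male albino mice (18–23 g). Compound given ip in 30% PEG 400 and 10% water at 0.01 mL/g body weight. Seizures were induced electrically (MES) or chemically (PTZ), and animals were tested 0.5 and 4 h after dosing. Result scored as protected/tested animals.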

Series [3] concerns Mus musculus. The series can be described thus: Toxicity in albino mouse at 100 mg/kg, ip after 0.5 hrs by rotarod test. The series is classed as organism-based. Also noted: dose 100 mg/kg, route intraperitoneal. Conditions: in vivo. The procedure, abridged:
as §1

Series [4] has as its system Mus musculus. The series can be described thus: Anticonvulsant activity in albino mouse at 30 mg/kg, ip after 4 hrs by PTZ test. The series is classed as functional, organism-based. Also noted: dose 30 mg/kg. The procedure, abridged:
as §2

For series [5], the system named is Mus musculus. The series can be described thus: Anticonvulsant activity in albino mouse at 30 mg/kg, ip after 4 hrs by MES test. The series is classed as functional, organism-based. Also noted: dose 30 mg/kg. The procedure, abridged:
as §2

Series [6] concerns Mus musculus. The series can be described thus: Anticonvulsant activity in albino mouse at 30 mg/kg, ip after 0.5 hrs by PTZ test. The series is classed as functional, organism-based. Also noted: dose 30 mg/kg. The procedure, abridged:
as §2

Series [7] deals with Mus musculus. The series can be described thus: Anticonvulsant activity in albino mouse at 100 mg/kg, ip after 4 hrs by PTZ test. The series is classed as functional, organism-based. Also noted: dose 100 mg/kg. Summed up:
as §2

Series [8] concerns Mus musculus. The series can be described thus: Toxicity in albino mouse at 100 mg/kg, ip after 4 hrs by rotarod test. The series is classed as organism-based. Also noted: dose 100 mg/kg, route intraperitoneal. Conditions: in vivo. The procedure, abridged: as §1
The species named for series [9] is Mus musculus. The series can be described thus: Ratio of valproic acid ED50 to compound ED50 in albino mouse after 2 hrs by MES test. The series is classed as functional. Summed up:
(§3)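 The compound ED50 came from ip dosing in male albino mice (six per dose) at the time of peak effect. The valproate ED50 was taken from earlier literature.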

The test system of series [10] is Mus musculus. The series can be described thus: Anticonvulsant activity in albino mouse at 300 mg/kg, ip after 0.5 hrs by PTZ test. Set-up: dose 300 mg/kg. The series is classed as functional, organism-based. Summed up: as §2
Series [11] deals with Mus musculus. The series can be described thus: Anticonvulsant activity in albino mouse at 30 mg/kg, ip after 0.5 hrs by MES test. The series is classed as functional, organism-based. Set-up: dose 30 mg/kg. The procedure, abridged: as §2
In series [12] the test system is Mus musculus. The series can be described thus: Anticonvulsant activity in albino mouse at 100 mg/kg, ip after 0.5 hrs by PTZ test. The series is classed as functional, organism-based. Set-up: dose 100 mg/kg. Summed up:
as §2

Series [13] concerns Mus musculus. The series can be described thus: Anticonvulsant activity in ip dosed albino mouse after 2 hrs by MES test. The series is classed as functional. The procedure, abridged:
(§4)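 Phase II quantitative MES test in adult male albino mice (18–23 g). Compound given ip in 30% PEG 400 and 10% water at 0.01 mL/g. Testing was done at the previously determined time of peak effect. Six mice per dose group; ED50 (dose protecting 50% of animals, μmol/kg) calculated from the dose–response curve.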

Series [14] deals with Mus musculus. The series can be described thus: Toxicity in albino mouse at 300 mg/kg, ip after 4 hrs by rotarod test. The series is classed as organism-based. Set-up: dose 300 mg/kg, route intraperitoneal. The note with it: in vivo. Summed up:
as §1

Series [15] has as its system Mus musculus. The series can be described thus: Toxicity in albino mouse at 30 mg/kg, ip after 0.5 hrs by rotarod test. The note with it: in vivo. Also noted: dose 30 mg/kg, route intraperitoneal. The series is classed as organism-based. Summed up: as §1
For series [16], the system named is Mus musculus. The series can be described thus: Toxicity in albino mouse at 300 mg/kg, ip after 0.5 hrs by rotarod test. The note with it: in vivo. The series is classed as organism-based. Set-up: dose 300 mg/kg, route intraperitoneal. Summed up: as §1
The species entered for series [17] is Mus musculus. The series can be described thus: Ratio of valproic acid ED50 to compound ED50 in albino mouse after 0.5 hrs by MES test. The series is classed as functional.
The subject of series [18] is Mus musculus. The series can be described thus: Anticonvulsant activity in ip dosed albino mouse after 0.5 hrs by MES test. The series is classed as functional.
Series [19] concerns Mus musculus. The series can be described thus: Anticonvulsant activity in albino mouse at 100 mg/kg, ip after 4 hrs by MES test. The series is classed as functional, organism-based. Set-up: dose 100 mg/kg. Summed up:
as §2

Series [20] deals with Mus musculus. The series can be described thus: Anticonvulsant activity in albino mouse at 100 mg/kg, ip after 0.5 hrs by MES test. The series is classed as functional, organism-based. Set-up: dose 100 mg/kg. The procedure, abridged:
as §2

Series [21] concerns Mus musculus. The series can be described thus: Anticonvulsant activity in albino mouse at 300 mg/kg, ip after 4 hrs by MES test. The series is classed as functional, organism-based. Set-up: dose 300 mg/kg. Summed up:
as §2

Series [22] is filed under the species Mus musculus. The series can be described thus: Ratio of valproic acid ED50 to compound ED50 in albino mouse after 4 hrs by MES test. The series is classed as functional. Summed up: as §3
Series [23] has as its system Mus musculus. The series can be described thus: Anticonvulsant activity in albino mouse at 300 mg/kg, ip after 0.5 hrs by MES test. The series is classed as functional, organism-based. Set-up: dose 300 mg/kg. The procedure, abridged: as §2
Series [24] has as its system Mus musculus. The series can be described thus: Anticonvulsant activity in ip dosed albino mouse after 4 hrs by MES test. The series is classed as functional. The procedure, abridged: as §4
Series [25] has as its system Mus musculus. The series can be described thus: Anticonvulsant activity in ip dosed albino mouse after 0.25 hrs by MES test. The series is classed as functional.

Each structure is given as a SMILES string. Activity calls are given as the source filed them. No cut-off for these calls is given here.

In the case of `CCCC(CCC)CNS(=O)(=O)NCC(=O)OC`, the Activity entry with Mus musculus [1], in the series on Mus musculus [3], in the series with Mus musculus [8], in the series with Mus musculus [14], in the series with Mus musculus [15] and with Mus musculus [16] was “Non-toxic” throughout. Besides, the outcome in the series with Mus musculus [2], with Mus musculus [4], with Mus musculus [5], in the series on Mus musculus [6], in the series with Mus musculus [7] and with Mus musculus [10] was inactive. In addition, the result in the series on Mus musculus [11] and in the series with Mus musculus [12] was inactive. The “Ratio ED50” value in the series filed under Mus musculus [9] is 7.3. Moreover, in the series on Mus musculus [13], the 50% effect level (ED50) was put at a dose of 139 µmol/kg.
For the compound `CCCC(CCC)C(=O)NCC(N)=O` [VALROCEMIDE], the “Ratio ED50” value in the series listed under Mus musculus [17] is reported as 1.3. This compound also registered an ED50 in the series with Mus musculus [18] of 755 µmol/kg.
Turning to `CCCCNS(=O)(=O)NCCC(=O)OC`, the Activity entry with Mus musculus [1], with Mus musculus [3], with Mus musculus [8], in the series on Mus musculus [14], in the series on Mus musculus [15] and with Mus musculus [16] was “Non-toxic” throughout. For the same compound, the outcome in the series on Mus musculus [2], with Mus musculus [4], in the series with Mus musculus [6], in the series with Mus musculus [7], in the series on Mus musculus [10] and in the series on Mus musculus [12] was inactive. Besides, the “Ratio ED50” value in the series listed under Mus musculus [9] turned out to be 14.2. Besides, it took a dose of 71 µmol/kg to reach the 50% effect level in the series with Mus musculus [13] (ED50).
With `CCCC(CCC)CNS(=O)(=O)NCCC(=O)OC`, the Activity entry in the series on Mus musculus [1], in the series on Mus musculus [3], with Mus musculus [8], in the series on Mus musculus [14], with Mus musculus [15] and with Mus musculus [16] was “Non-toxic” in each case. Further, the result with Mus musculus [19], in the series on Mus musculus [4], with Mus musculus [7] and with Mus musculus [20] was inactive. Besides, the result in the series on Mus musculus [5] and with Mus musculus [12] was Active. The “Ratio ED50” value in the series filed under Mus musculus [9] worked out at 12.8. Further, in the series with Mus musculus [13], it took a dose of 79 µmol/kg to reach the 50% effect level (ED50).
For the compound `COC(=O)CCNS(=O)(=O)Oc1ccccc1O`, the Activity result in the series on Mus musculus [1], with Mus musculus [3], in the series on Mus musculus [8], with Mus musculus [14], with Mus musculus [15] and with Mus musculus [16] was “Non-toxic” throughout. Also, the result with Mus musculus [21], in the series with Mus musculus [2], in the series on Mus musculus [23], with Mus musculus [4], in the series with Mus musculus [5] and in the series on Mus musculus [7] was inactive. The result in the series on Mus musculus [11] and with Mus musculus [12] was inactive. Besides, the “Ratio ED50” value in the series filed under Mus musculus [22] stood at 2.7. For the same compound, in the series with Mus musculus [24], the ED50 stood at 374 µmol/kg.
For the compound `CCCC(CCC)C(=O)O` [VALPROIC ACID], it took a dose of 1010 µmol/kg to reach the 50% effect level in the series on Mus musculus [25] (ED50).
For `COC(=O)CNS(=O)(=O)NCc1ccccc1`, the Activity result in the series on Mus musculus [1], in the series with Mus musculus [3], in the series on Mus musculus [8], in the series on Mus musculus [14], with Mus musculus [15] and in the series with Mus musculus [16] was “Non-toxic” in each case. The result with Mus musculus [21], in the series with Mus musculus [2], in the series with Mus musculus [19], with Mus musculus [23], with Mus musculus [4] and with Mus musculus [5] was inactive. Further, the result with Mus musculus [6], in the series on Mus musculus [7], with Mus musculus [20], in the series on Mus musculus [10], in the series with Mus musculus [11] and in the series on Mus musculus [12] was inactive.
`COC(=O)CNS(=O)(=O)NC(=O)OC(C)(C)C`: the Activity result in the series with Mus musculus [1], in the series with Mus musculus [3], in the series with Mus musculus [8], in the series with Mus musculus [14], in the series on Mus musculus [15] and in the series with Mus musculus [16] was “Non-toxic” in each case. The outcome in the series on Mus musculus [21], in the series with Mus musculus [2], with Mus musculus [19], in the series with Mus musculus [23], in the series with Mus musculus [4] and in the series with Mus musculus [5] was inactive. For the same compound, the result in the series on Mus musculus [6], with Mus musculus [7], in the series with Mus musculus [20], with Mus musculus [10], with Mus musculus [11] and with Mus musculus [12] was inactive.
